Article PMC7125423 (Archives of Pharmacal Research, 2020)
“And” between values parts separate entries of the source, which are not always exact repeats. Equal entries are not always repeated.

Columns and labels:
[1] = molecular target: influenza H1N1 virus neuraminidase (Influenza A virus, UniProt P03468); test: Neuraminidase inhibition screening assay; type: biochemical
MDCK cells = test: Cell viability assay; type: cell-based, canine; settings: 24 h, MTT
How it was run: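 Confluent MDCK cells (grown in DMEM with 10% FBS, penicillin and streptomycin, 5% CO2) were exposed to graded concentrations of test compound for 24 h. Viability was measured by MTT. The maximum non-toxic dose was taken from this assay and then used in the infection assays.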

[2] = test system: influenza virus A/Font Monmouth/47(H1N1, FM1); type: cell-based
neuraminidase = type: cell-based, influenza virus A/Font Monmouth/47(H1N1, FM1)
IAV nucleoprotein (NP) = test: Indirect immunofluorescence of viral NP in H1N1-infected MDCK cells; type: cell-based, influenza virus A/Font Monmouth/47(H1N1, FM1); settings: at MNTD, 8 h after infection, compared to virus group
How it was run: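 Confluent MDCK monolayers were infected with 100 μL of 100 TCID50 H1N1 for 2 h at 37 °C. Inoculum was removed and test compound was added at its maximum non-toxic dose in DMEM. At 8 h post-infection, cells were fixed in ice-cold acetone/methanol (40:60) for 15 min. Staining used mouse anti-NP monoclonal antibody (1:100 in PBS, 1 h), then Alexa Fluor 488 anti-mouse IgG (1:100, 1 h), with DAPI for nuclei; imaged by fluorescence microscopy.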

[3] = test system: influenza A/Font Monmouth/47(H1N1, FM1) virus; parameters: species or system NIH mice; settings: mouse, in vivo
[4] = Dose safety of curcumin in mice; type: in vivo; settings: 100 mg/kg/day
[5] = test system: influenza A/Font Monmouth/47(H1N1, FM1) virus; test: Survival experiments in IAV-infected mice; type: in vivo, NIH mice; settings: 100, 50 and 25 mg/kg/day, pre-infection and post-infection, oral gavage, 2 LD50, vs placebo
TNF-α = test: Cytokine in lung homogenate of IAV-infected mice; type: in vivo; settings: day 5 after infection; different doses, except 25 mg/kg/day
How it was run: (§1)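 Female SPF NIH mice (13–15 g) were infected with mouse-adapted IAV A/Font Monmouth/47 (H1N1, FM1). Controls were normal and placebo (saline, 0.5% Tween 80) groups. On day 5 post-infection, lungs were homogenised and centrifuged (4000×g, 15 min, 4 °C), and supernatants were stored at −80 °C. Cytokines were measured by anti-mouse ELISA kits; n = 10; mean ± SD of 3 separate experiments.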

IL-6 = test: Cytokine in lung homogenate of IAV-infected mice; type: in vivo; settings: day 5 after infection; different doses (100, 50, 25 mg/kg/day)
How it was run: as §1

IFN-γ = test: Cytokine in lung homogenate of IAV-infected mice; type: in vivo; settings: day 5 after infection; different doses (100, 50, 25 mg/kg/day)
How it was run: as §1

[6] = IC50, NA activity inhibition assay

influenza H1N1 virus neuraminidase, sequence (P03468 whole entry): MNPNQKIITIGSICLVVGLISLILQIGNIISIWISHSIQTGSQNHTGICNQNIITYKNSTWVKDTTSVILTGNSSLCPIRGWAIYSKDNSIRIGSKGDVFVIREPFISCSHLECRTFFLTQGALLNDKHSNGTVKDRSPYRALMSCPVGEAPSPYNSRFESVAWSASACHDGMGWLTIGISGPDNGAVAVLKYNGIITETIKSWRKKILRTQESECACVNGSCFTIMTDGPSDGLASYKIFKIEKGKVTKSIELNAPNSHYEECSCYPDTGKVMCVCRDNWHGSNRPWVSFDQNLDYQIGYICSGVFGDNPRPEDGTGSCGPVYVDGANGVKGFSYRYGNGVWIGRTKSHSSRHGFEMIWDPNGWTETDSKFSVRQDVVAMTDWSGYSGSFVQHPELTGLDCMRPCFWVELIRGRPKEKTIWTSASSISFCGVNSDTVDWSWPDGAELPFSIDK

Compound | IC50 [1, 6] [µM] | MNTD (maximum non-toxic dose) (MDCK cells) [µM] | decrease of mRNA expression level of M gene [2] | mRNA expression level of M gene [2] [µM] | decrease of NA activity (neuraminidase) | neuraminidase activity in cell supernatant (neuraminidase) [mU/mL] | viral NP localisation (immunofluorescence) (IAV nucleoprotein (NP)) | other results
COc1cc(/C=C/C(=O)CC(=O)/C=C/c2ccc(O)c(OC)c2)ccc1O [Curcumin] | 450 | 25 | about 5.26 fold | 0.19 ± 0.03 | about 2.04 fold | 0.48 ± 0.03 | less NP was observed in the cytoplasm | Lung index inhibition [3]: 22.42% and 23.6% and 35.75^** %; Lung pathological change degree [3]: 1.10 ± 0.39 and 0.92 ± 0.47 and 1.02 ± 0.55; weight and clinical symptoms (dose safety) [4]: remained stable in weight and showed no significant clinical symptoms; average survival time [5]: prolonged the average survival time; death protection rate [5]: promote the death protection rate significantly; TNF-α level in lung homogenate (TNF-α): significantly attenuated the increases; IL-6 level in lung homogenate (IL-6): significantly attenuated the increases; IFN-γ level in lung homogenate (IFN-γ): significantly attenuated the increases
[2H]C([2H])([2H])Oc1cc(/C=C/C(=O)CC(=O)/C=C/c2ccc(O)c(OC([2H])([2H])[2H])c2)ccc1O [Curcumin-d6] | – | – | – | – | – | – | – | pIC50 (expt.) ([1]; converted from IC50): 1.73
COc1cc(/C=C/C(O)=C/C(=O)/C=C/c2ccc(O)cc2)ccc1O [Demethoxycurcumin] | 200 | – | – | – | – | – | – | –
COc1ccc(/C=C/C(=O)/C=C(O)/C=C/c2ccc(OC)c(OC)c2)cc1OC [Dimethylcurcumin] | 1610 | – | – | – | – | – | – | –
COc1cc(/C=C/C(=O)CC(=O)/C=C/c2ccc(O)c(OC)c2)ccc1O [Curcumin-d6] | – | – | – | – | – | – | – | IC50 ([1]; NA activity inhibition assay): 18800 µM
COc1cc(CCC(=O)CC(O)CCc2ccc(O)c(OC)c2)ccc1O (centres unmarked) [Hexahydrocurcumin] | 33700 | – | – | – | – | – | – | IC50 ([1]; pIC50 (expt.), converted from IC50): 33900 µM
NC(=O)c1ncn([C@@H]2O[C@H](CO)[C@@H](O)[C@H]2O)n1 [Ribavirin, reference compound] | – | – | – | – | – | – | – | Lung index [3]: 0.94 ± 0.29; Lung index inhibition [3]: 43%; Lung pathological change degree [3]: 0.87 ± 0.52
O=C(/C=C/c1ccc(O)cc1)CC(=O)/C=C/c1ccc(O)cc1 [Bisdemethoxycurcumin] | 70.1 | 20 | about 2.13 fold | 0.47 ± 0.11 | 2.45 fold | 0.40 ± 0.01 | a strong green fluorescent signal was observed in the cytoplasm | –
Tetramethylcurcumin | – | 15 | about 3.85 fold | 0.26 ± 0.07 | 2.65 fold | 0.37 ± 0.06 | less NP was observed in the cytoplasm | IC50 ([1]; NA activity inhibition assay): 226 µM; pIC50 (expt.) ([1]; converted from IC50): 3.65
COc1cc(CCC(O)CC(O)CCc2ccc(O)c(OC)c2)ccc1O (centres unmarked) [Octahydrocurcumin] | 1530 | – | – | – | – | – | – | –
COc1cc(/C=C/C(=O)CC(=O)CCc2ccc(O)c(OC)c2)ccc1O [Dihydrocurcumin] | – | 20 | ~1.20 fold | 0.83 ± 0.09 | ~1.81 fold | 0.54 ± 0.02 | a strong green fluorescent signal was observed in the cytoplasm | IC50 ([1]; NA activity inhibition assay): 219 µM; pIC50 (expt.) ([1]; converted from IC50): 3.66
CCC(CC)O[C@@H]1C=C(C(=O)O)C[C@H](N)[C@H]1NC(C)=O [Oseltamivir carboxylate, reference compound] | – | – | about 11.11 fold | – | – | – | – | –
COc1cc(CCC(=O)CC(=O)CCc2ccc(O)c(OC)c2)ccc1O [Tetrahydrocurcumin] | 203 | – | – | – | – | – | – | –
